Results gathered from unrelated publications.
Protocols differ between the studies behind these lines. Converted amounts (≈) assume the structure as drawn.
Organism: Staphylococcus epidermidis

SMILES | assay | system | conditions | quantity | result
O=C(O)CN1C(=O)/C(=C/c2ccc(-c3ccc(N(c4ccccc4)c4ccccc4)cc3)c3ccccc23)NC1=S | microbial growth, broth dilution | ATCC12228 | – | MIC | > 1000 mg/L
O=C(O)c1cn(C2CC2)c2cc(N3CCNCC3)c(F)cc2c1=O | microbial killing, broth dilution | – | – | MBC | 0.5 mg/L (≈ 1.51 µM)
C/C(=C\c1ccc(C#N)cc1)C(=O)Nc1ccc(C(=O)N[C@@H](CC(N)=O)C(=O)Nc2ccc(C(=O)Nc3ccc(C(=O)Nc4ccc(C(=O)O)cc4)c(O)c3OC(C)C)cc2)cc1 | microbial growth | DSM28765 | – | MIC | ≤ 0.03 mg/L
N#CC(=Cc1ccccc1O)C1=NC(=O)C(=Cc2cn(-c3ccccc3)nc2-c2ccccc2)S1 | microbial killing, broth dilution | – | – | MBC | 0.25 mg/L (≈ 0.527 µM)
CO[C@@H](C(N)=O)[C@H](NC(=O)c1ccc(NC(=O)c2ccc(C#N)cc2)cc1)C(=O)Nc1ccc(C(=O)Nc2ccc(C(=O)Nc3ccc(C(=O)O)cc3)c(O)c2OC(C)C)cc1 | microbial growth | DSM28765 | – | MIC | ≤ 0.03 mg/L
O=C1NC(=S)S/C1=C\c1ccc(-c2ccc(N(c3ccccc3)c3ccccc3)cc2)c2ccccc12 | microbial killing, broth dilution | ATCC12228 | – | MBC | > 1000 mg/L
Cc1c(NC(=O)CC2=NC(=O)CS2)c(=O)n(-c2ccccc2)n1C | microbial killing, broth dilution | – | – | MBC | 1 mg/L (≈ 2.9 µM)
O=C1NC(=S)N/C1=C\c1ccc(-c2ccc(N(c3ccccc3)c3ccccc3)cc2)c2ccccc12 | microbial growth, broth dilution | ATCC12228 | – | MIC | > 1000 mg/L
C/C(=C\c1ccc(O)cc1)C(=O)Nc1ccc(C(=O)N[C@@H](CC(N)=O)C(=O)Nc2ccc(C(=O)Nc3ccc(C(=O)Nc4ccc(C(=O)O)cc4)c(O)c3OC(C)C)cc2)cc1 | microbial growth | DSM28765 | – | MIC | 0.25 mg/L
O=C(O)c1cn(C2CC2)c2cc(N3CCNCC3)c(F)cc2c1=O | microbial growth, broth dilution | ATCC12228 | – | MIC | 0.49 mg/L
CC(C)Oc1c(NC(=O)c2ccc(NC(=O)[C@H](CC(N)=O)NC(=O)c3ccc(NC(=O)c4ccc(C#N)cn4)cc3)cc2)ccc(C(=O)Nc2ccc(C(=O)O)cc2)c1O | microbial growth | DSM28765 | – | MIC | 1 mg/L
O=[N+]([O-])c1ccc2c(N=Nc3ccc4ccccc4c3O)c(O)cc(S(=O)(=O)O)c2c1 | microbial growth, broth dilution | – | 24 h | MIC50 | 31 µM (≈ 13.6 µg/mL)
COc1cccc(OC)c1C(=O)N[C@@H]1C(=O)N2[C@@H]1SC(C)(C)[C@@H]2C(=O)O | microbial growth, broth dilution | 12228 | – | MIC | 3.13 µM
